Experimental data: paper PMC3899454 (Clinical Drug Investigation, 2013)

Key:
[1] = cited from earlier work
[2] = Safety and tolerability after a single dose; type: in vivo, human; details: 24 subjects
Outline: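 Single 0.4 U/kg s.c. thigh dose given at 0800–1000 h. Safety assessed by adverse events (severity and relationship graded by investigator), physical examination, vital signs, ECG, biochemistry, hematology, urinalysis and hypoglycemia. Confirmed hypoglycemia: plasma glucose <3.1 mmol/L or ADA 'severe'. Treatment-emergent: onset from dosing to 7 days post-dose. Blood glucose sampled to 120 h.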

[3] = compared with insulin glargine; cited from earlier work

insulin aspart
Impact of hepatic impairment and renal impairment on pharmacokinetics ([1]; single-dose pharmacokinetic studies): no significant impact

insulin degludec
Adverse events (other than hypoglycemia) or medical events of special interest ([2]; single s.c. dose 0.4 U/kg): No adverse events
Injection-site reactions ([2]; single s.c. dose 0.4 U/kg into the thigh): No injection-site reactions were reported
Severe hypoglycemic episodes ([2]; single s.c. dose 0.4 U/kg, ADA definition of severe): none of these episodes were categorized as severe
Variability of glucose-lowering effect [3]: four times less variable glucose-lowering effect
Pharmacokinetic properties in subjects with renal impairment ([1]; varying degrees of impaired renal function): pharmacokinetic properties were also preserved in subjects with renal impairment

insulin detemir
Pharmacokinetics in subjects with renal or hepatic impairment [1]: no clinically relevant difference in pharmacokinetics

insulin lispro
Effect of hepatic dysfunction on glucodynamic response [1]: did not appear to affect the glucodynamic response
